Where two headings read alike, the source gives them in different places.
Legend:
[1] = system: cell surface/endosomal TLR3; experiment: media poly; assay type: cell-based, mouse; settings: neutrophils, high-molecular-weight poly(I:C) 1 μg/ml added to media; Fig. 1D
Summary of the method: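 Thioglycolate-elicited mouse peritoneal neutrophils (collected day 1, DMEM/2% FBS) were stimulated with high-molecular-weight poly(I:C) (1 μg/ml) added to medium, alone or with test peptide, at 37°C/5% CO₂. Phospho-NFκB p65⁺ and phospho-IRF3⁺ cells were quantified by intracellular flow cytometry. Mean ± SD, N = 3 replicates.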

[2] = system: amikacin-resistant P. aeruginosa, mouse corneas; experiment: Treatment of established P. aeruginosa keratitis; assay type: in vivo; settings: for total leukocytes, neutrophils and macrophages, P. aeruginosa treatment: 3 times daily, as early as one day post-treatment, Fig. 6C-F; for disease severity over the 3-day treatment course, P. aeruginosa: 5 μg in liposomes topical 3 times daily
Summary of the method: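 Scarified C57BL/6J corneas (one per mouse) inoculated with amikacin-resistant P. aeruginosa (10⁵ CFU). From 24 h post-infection: test peptide in phosphatidylcholine/stearylamine/cholesterol liposomes (5 μg in 5 μl), or liposome vehicle, applied topically three times daily for 1 or 3 days. Blinded 0-16 clinical score from four opacity/epithelial features. Corneal CD45⁺ leukocytes, Ly6B.2⁺F4/80⁻ neutrophils and F4/80⁺ macrophages counted by flow cytometry.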

hTCEpi cells = experiment: TUNEL assay of DNA fragmentation; assay type: cell-based, human; settings: 24-h incubation, Fig. S1B
human MD2/TLR4 complex = experiment: MD2 blocking assay; assay type: binding; settings: for inhibition of LPS binding to MD2/TLR4 beads (in words): 30-min preincubation, peptide 60 μM, FITC-LPS 1 μg/ml, Fig. 3A; for inhibition of LPS binding to MD2/TLR4 beads with soluble MD2: soluble MD2 1 μg/ml present during preincubation with peptide 60 μM, Fig. 3B
Summary of the method: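 Human MD2/TLR4-conjugated latex beads incubated with test peptide (60 μM), without or with soluble MD2 (1 μg/ml). Beads washed, then incubated with FITC-LPS (1 μg/ml). Percentage of LPS⁺ beads quantified by flow cytometry. Mean ± SEM, n = 3-5 independent experiments.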

[3] = ref [20]; cited from earlier work
mouse corneal epithelium [4] = experiment: Corneal wound healing; assay type: in vivo; settings: 0.1% topical, 2.5 μg peptide three times within 24 h, 6 h and 24 h after wounding, vs saline and SC10, Fig. S1E
Summary of the method: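 C57BL/6J mice, both sexes, 10–12 wk, anesthetised i.p. with ketamine/dexmedetomidine, reversed with atipamezole. Central 2 mm corneal epithelium removed with blade. Wounds got topical saline or test peptide (2.5 μg) three times within 24 h. Defects stained with 0.38% fluorescein immediately, 6 h and 24 h post-injury; stained area measured. One cornea per mouse.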

[5] = system: human telomerase-immortalized corneal epithelial (hTCEpi) cells; experiment: MTT cell viability; assay type: cell-based; settings: discussion summary
Summary of the method: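 hTCEpi (telomerase-immortalized human corneal epithelial) cells incubated 24 h with test peptide at 200 μg/ml (0.02% w/v), with a scrambled peptide as control. Viability was read by MTT assay.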

[6] = system: TLR2, mouse peritoneal macrophages; experiment: TLR2 endocytosis in macrophages, flow cytometry; assay type: cell-based; settings: peptide alone 200 μg/ml (LTA 500 ng/ml), 1 h; Fig. 4D
Summary of the method: (§1)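 Thioglycolate-elicited C57BL/6J peritoneal neutrophils (day 1) or adherent macrophages (day 3) incubated 1 h with test peptide alone. TLR2 localisation assessed by flow cytometry as cell-surface versus intracellular staining.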

[7] = system: amikacin-resistant P. aeruginosa keratitis isolate, mouse corneas; experiment: Prophylaxis of P. aeruginosa keratitis; assay type: in vivo; settings: 0.1% (5 μg) topical once 30 min before infection; 24 h; P < 0.01; Fig. 5D, E
Summary of the method: (§2)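 C57BL/6J mice (both sexes, 10-12 wk), anesthetized with ketamine/dexmedetomidine i.p. One cornea per mouse, scarified with three 26g-needle abrasions. 5 μl test peptide (0.1% in saline, 5 μg) applied once, 30 min before amikacin-resistant P. aeruginosa 10⁵ CFU or S. aureus 10⁶ CFU. At 24 h: homogenate CFU on tryptic soy agar; collagenase-digested corneas analysed by flow cytometry for CD45⁺, Ly6B.2⁺F4/80⁻ and F4/80⁺ cells. n = 8-10, two experiments.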

immune cells [8] = experiment: Toxic effect on immune cells; settings: discussion summary
Pseudomonas aeruginosa = settings: ref [20]; cited from earlier work
[9] = system: thioglycolate-elicited mouse peritoneal neutrophils; experiment: LPS/LTA-induced cytokine secretion from neutrophils, ELISA; assay type: cell-based; settings: for dose dependence of cytokine inhibition, neutrophils: 50, 100 or 200 μg/ml, 8 h, Fig. S2; for cytokine suppression at 24 h, neutrophils: 24 h post-ligand stimulation, Fig. S3
Summary of the method: (§3)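 C57BL/6J mice injected i.p. with 1 ml 3% thioglycolate. Peritoneal neutrophils collected day 1 (DMEM), macrophages day 3 (RPMI, 6 h adherence), both 2% FBS, 1x10⁵ cells/well after RBC lysis. Stimulated with P. aeruginosa LPS or S. aureus LTA (500 ng/ml); test peptide (50, 100 or 200 μg/ml) added 30 min before or after. Incubated 8 or 24 h, 37°C/5% CO₂. Supernatant IL-6, TNFα, G-CSF, CXCL1, CXCL2, CXCL10 measured by ELISA.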

S. aureus, mouse corneas [10] = experiment: Treatment of established S. aureus keratitis; assay type: in vivo; settings: for infectious load, S. aureus treatment: 5 μg in liposomes, 3 times daily, Fig. 7G
Summary of the method: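 C57BL/6J mice, both sexes, 10–12 wk. Corneas scarified with three 26g needle abrasions, inoculated with S. aureus 10⁶ CFU. From 24 h post-infection, 5 μg test peptide in 5 μl liposome mix (phosphatidylcholine/stearylamine/cholesterol) or liposome vehicle given topically three times daily for 1 or 3 days. Blinded daily scoring of four features (0–4 each, total 0–16). Endpoint CFU from corneal homogenates plated on tryptic soy agar.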

S. aureus, mouse corneas [11] = experiment: Prophylaxis of S. aureus keratitis; assay type: in vivo; settings: 0.1% (5 μg) topical once 30 min before 10^6 CFU, 24 h; for bacterial burden, S. aureus prophylaxis: Fig. 5H; for immune cell infiltration, S. aureus prophylaxis: Fig. 5I, J
Summary of the method: as §2

[12] = system: thioglycolate-elicited mouse peritoneal macrophages; experiment: LPS/LTA-induced cytokine secretion from macrophages, ELISA; assay type: cell-based; settings: for dose dependence of cytokine inhibition, macrophages: 50, 100 or 200 μg/ml, 8 h, Fig. S2; for cytokine suppression at 24 h, macrophages: 24 h post-ligand stimulation, Fig. S3
Summary of the method: as §3

red blood cells = experiment: Hemolysis; assay type: cell-based; settings: for toxic effect on blood cells: discussion summary; for hemolysis (amount of hemoglobin released): vs untreated samples, Fig. S1C
mouse corneal epithelium [13] = experiment: Corneal epithelial barrier function, fluorescein staining in vivo
[14] = system: TLR2, mouse peritoneal neutrophils; experiment: TLR2 endocytosis in neutrophils, flow cytometry; assay type: cell-based; settings: peptide alone 200 μg/ml (LTA 500 ng/ml), 1 h; Fig. 4C
Summary of the method: as §1

[15] = ref [20]; cited from earlier work; remark: listed apart in the source
Staphylococcus aureus = settings: ref [20]; cited from earlier work
immune cells [16] = system: immune cells
TLR2 = experiment: LTA displacement assay; assay type: binding, human; settings: 60 μM, 30 min; Fig. 3F
Summary of the method: (§4)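 Beads conjugated with human MD2/TLR4 complex or TLR2 were preincubated with FITC-LPS or FITC-LTA (1 μg/ml) respectively, PBS-washed, then mixed with test peptide (60 μM). Percentage of ligand-positive beads was measured by flow cytometry. Mean ± SEM, n = 3-5 independent experiments.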

MD2/TLR4 complex = experiment: LPS displacement assay; assay type: binding, human; settings: 60 μM, 30 min; Fig. 3E
Summary of the method: as §4

bacteria = settings: high-salt media; ref [49], [50]; cited from earlier work
[17] = ref [49], [50]; cited from earlier work

Substance	total leukocytes, neutrophils and macrophages, P. aeruginosa treatment ([2]; 5 μg in liposomes)	apoptosis (hTCEpi cells)	inhibition of LPS binding to MD2/TLR4 beads (in words) (human MD2/TLR4 complex)	inhibition of LPS binding to MD2/TLR4 beads with soluble MD2 (human MD2/TLR4 complex)	barrier restoration after wounding (re-epithelialization) (mouse corneal epithelium [4])	toxic effect on corneal epithelial cells [5]	TLR2 internalization, macrophages [6]	infiltrated leukocytes, neutrophils and macrophages, P. aeruginosa prophylaxis [7]	dose dependence of cytokine inhibition, neutrophils [9]	cytokine suppression at 24 h, neutrophils [9]	infectious load, S. aureus treatment (S. aureus, mouse corneas [10])	bacterial burden, S. aureus prophylaxis (S. aureus, mouse corneas [11])	immune cell infiltration, S. aureus prophylaxis (S. aureus, mouse corneas [11])	dose dependence of cytokine inhibition, macrophages [12]	cytokine suppression at 24 h, macrophages [12]	toxic effect on blood cells (red blood cells)	hemolysis (amount of hemoglobin released) (red blood cells)	corneal barrier function, fluorescein staining (mouse corneal epithelium [13]; mouse, in vivo)	TLR2 internalization, neutrophils [14]	disease severity over the 3-day treatment course, P. aeruginosa ([2]; Fig. 6A, B)	further results
GGLSSVGGGS [KAMP10]	substantially reduced	did not induce apoptosis	effectively inhibited subsequent LPS binding	inhibitory effect was abolished	substantially accelerated	no detectable toxic effect	triggered internalization of TLR2	significantly reduced	dose-dependent	effective suppression	substantially reducing the infectious load	alleviated	alleviated	dose-dependent	effective suppression	no detectable toxic effect	no difference from the baseline of untreated samples	remained stain-free	triggered internalization of TLR2		p65 and IRF3 phosphorylation, media poly(I:C) [1]: inhibited p65 and IRF3 phosphorylation; relative effect on disease severity, P. aeruginosa treatment ([2]; KAMP10 vs KAMP18C, 5 μg in liposomes, 1 DAT, Fig. 6A, B): effect more prominent; binding affinity for LPS [3]: modest binding affinity; toxic effect on immune cells (immune cells [8]): no detectable toxic effect; bactericidal mechanism, P. aeruginosa (Pseudomonas aeruginosa): perforated Pseudomonas aeruginosa membrane
RAIGGGLSSVGGGSSTIK [KAMP18C]	substantially reduced	did not induce apoptosis	effectively inhibited subsequent LPS binding	inhibitory effect was abolished	substantially accelerated	no detectable toxic effect	triggered internalization of TLR2	significantly reduced	dose-dependent	effective suppression	substantially reducing the infectious load	alleviated	alleviated	dose-dependent	effective suppression	no detectable toxic effect	no difference from the baseline of untreated samples	remained stain-free	triggered internalization of TLR2		binding affinity for LTA [15]: modest binding affinity; bactericidal mechanism, S. aureus (Staphylococcus aureus): caused major damage to the cell envelope of Staphylococcus aureus; toxic effect on immune cells (immune cells [16]): no detectable toxic effect; relative effect on disease severity, S. aureus treatment (S. aureus, mouse corneas [10]; KAMP18C vs KAMP10, 5 μg in liposomes, Fig. 7A, B): more effective against S. aureus infection
Benzalkonium chloride [BAK, reference compound]																					corneal barrier function, fluorescein staining (mouse corneal epithelium [13]; mice, one topical application at 0.1% in saline, Fig. S1D): high degree of fluorescein penetration
GLSGVGSGSG [SC10, reference compound]			but not SC10, effectively inhibited		in contrast to saline and SC10													stain-free similarly to the SC10- or saline-treated controls		severity progression or lack of improvement	displacement of LTA from TLR2 beads (in words) (TLR2): as opposed to SC10; displacement of LPS from MD2/TLR4 beads (in words) (MD2/TLR4 complex): as opposed to SC10
LL-37																				severity progression or lack of improvement	bactericidal activity of LL-37 (bacteria): characterized bactericidal activities in high-salt media; LPS- and LTA-neutralizing activity [17]: known LPS- and LTA-neutralizing activities

Reference: article PMC10173409 (Science translational medicine, 2023)
